Active and inactive are the calls of the source. No cut-off for these calls is given here.
Columns and labels:
Mus musculus [1] = assay: Clastogenic effect on C57BL mouse assessed as number of metaphase chromosomal breaks in bone marrow cells at 10 mg/kg, ip after 24 hrs; assay type: functional; details: route intraperitoneal
Outline: (§1)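 Inbred male and female C57Bl mice, groups of 3 males + 3 females, dosed i.p. (0.9% NaCl vehicle/negative control); mitomycin C 3.5 mg/kg positive control. Colchicine 40 mg/kg i.p. 1 h before femoral bone marrow harvest; hypotonic 0.075 M KCl 20 min at 37 °C, methanol-acetic acid fixation, Giemsa stain; ≥50 metaphases per animal scored; group mean ± SE.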

Mus musculus [2] = assay: Clastogenic effect on C57BL mouse assessed as number of metaphase chromosomal breaks in bone marrow cells at 10 mg/kg, ip after 48 hrs; assay type: functional; details: route intraperitoneal; outline: as §1
Mus musculus [3] = assay: Clastogenic effect on C57BL mouse assessed as number of metaphase chromosomal breaks in bone marrow cells at 100 mg/kg, ip after 24 hrs; assay type: functional; details: route intraperitoneal; outline: as §1
Mus musculus [4] = assay: Clastogenic effect on C57BL mouse assessed as number of metaphase chromosomal breaks in bone marrow cells at 100 mg/kg, ip after 48 hrs; assay type: functional; details: route intraperitoneal; outline: as §1
Mus musculus [5] = assay: Clastogenic effect on C57BL mouse assessed as number of metaphase chromosomal fragments in bone marrow cells at 10 mg/kg, ip after 24 hrs; assay type: functional; details: route intraperitoneal; outline: as §1
Mus musculus [6] = assay: Clastogenic effect on C57BL mouse assessed as number of metaphase chromosomal fragments in bone marrow cells at 10 mg/kg, ip after 48 hrs; assay type: functional; details: route intraperitoneal; outline: as §1
Mus musculus [7] = assay: Clastogenic effect on C57BL mouse assessed as number of metaphase chromosomal fragments in bone marrow cells at 100 mg/kg, ip after 24 hrs; assay type: functional; details: route intraperitoneal; outline: as §1
Mus musculus [8] = assay: Clastogenic effect on C57BL mouse assessed as number of metaphase chromosomal fragments in bone marrow cells at 100 mg/kg, ip after 48 hrs; assay type: functional; details: route intraperitoneal; outline: as §1
Mus musculus [9] = assay: Clastogenic effect on C57BL mouse assessed as number of metaphase chromosomal centromere/centromeric fusion in bone marrow cells at 10 mg/kg, ip after 24 hrs; assay type: functional; details: route intraperitoneal; outline: as §1
Mus musculus [10] = assay: Clastogenic effect on C57BL mouse assessed as number of metaphase chromosomal centromere/centromeric fusion in bone marrow cells at 10 mg/kg, ip after 48 hrs; assay type: functional; details: route intraperitoneal; outline: as §1
Mus musculus [11] = assay: Clastogenic effect on C57BL mouse assessed as number of metaphase chromosomal centromere/centromeric fusion in bone marrow cells at 100 mg/kg, ip after 24 hrs; assay type: functional; details: route intraperitoneal; outline: as §1
Mus musculus [12] = assay: Clastogenic effect on C57BL mouse assessed as number of metaphase chromosomal centromere/centromeric fusion in bone marrow cells at 100 mg/kg, ip after 48 hrs; assay type: functional; details: route intraperitoneal; outline: as §1
Mus musculus [13] = assay: Clastogenic effect on C57BL mouse assessed as number of metaphase chromosome telomere/telomeric fusion in bone marrow cells at 10 mg/kg, ip after 24 hrs; assay type: functional; details: route intraperitoneal; outline: as §1
Mus musculus [14] = assay: Clastogenic effect on C57BL mouse assessed as number of metaphase chromosome telomere/telomeric fusion in bone marrow cells at 10 mg/kg, ip after 48 hrs; assay type: functional; details: route intraperitoneal; outline: as §1
Mus musculus [15] = assay: Clastogenic effect on C57BL mouse assessed as number of metaphase chromosome telomere/telomeric fusion in bone marrow cells at 100 mg/kg, ip after 24 hrs; assay type: functional; details: route intraperitoneal; outline: as §1
Mus musculus [16] = assay: Clastogenic effect on C57BL mouse assessed as number of metaphase chromosome telomere/telomeric fusion in bone marrow cells at 100 mg/kg, ip after 48 hrs; assay type: functional; details: route intraperitoneal; outline: as §1
Mus musculus [17] = assay: Clastogenic effect on C57BL mouse assessed as bone marrow cells with abberation at 10 mg/kg, ip after 24 hrs; assay type: functional; details: route intraperitoneal; outline: as §1
Mus musculus [18] = assay: Clastogenic effect on C57BL mouse assessed as bone marrow cells with abberation at 10 mg/kg, ip after 48 hrs; assay type: functional; details: route intraperitoneal; outline: as §1
Mus musculus [19] = assay: Clastogenic effect on C57BL mouse assessed as bone marrow cells with abberation at 100 mg/kg, ip after 24 hrs; assay type: functional; details: route intraperitoneal; outline: as §1
Mus musculus [20] = assay: Clastogenic effect on C57BL mouse assessed as bone marrow cells with abberation at 100 mg/kg, ip after 48 hrs; assay type: functional; details: route intraperitoneal; outline: as §1
Mus musculus [21] = assay: Clastogenic effect on C57BL mouse assessed as mitotic index in bone marrow cells at 10 mg/kg, ip after 24 hrs; assay type: functional; details: route intraperitoneal
Outline: (§2)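 C57Bl mice (3 males + 3 females per group) given compound i.p.; saline controls. Colchicine 40 mg/kg i.p. 1 h before bone marrow harvest from femur; hypotonic KCl, fixed, Giemsa-stained slides. Mitotic index = dividing cells counted among 1500 cells per animal; per-animal values averaged as group mean ± SE.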

Mus musculus [22] = assay: Clastogenic effect on C57BL mouse assessed as mitotic index in bone marrow cells at 10 mg/kg, ip after 48 hrs; assay type: functional; details: route intraperitoneal; outline: as §2
Mus musculus [23] = assay: Clastogenic effect on C57BL mouse assessed as mitotic index in bone marrow cells at 100 mg/kg, ip after 24 hrs; assay type: functional; details: route intraperitoneal; outline: as §2
Mus musculus [24] = assay: Clastogenic effect on C57BL mouse assessed as mitotic index in bone marrow cells at 100 mg/kg, ip after 48 hrs; assay type: functional; details: route intraperitoneal; outline: as §2
HL-60 = assay: Cytotoxicity against human HL60 cells after 72 hrs by MTT assay; assay type: functional, cell-based; details: HL-60, 72 h
Outline: (§3)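 Cells at 37 °C, 5% CO2; 293T in DMEM, others in RPMI 1640, both with 2 mM L-glutamine and 10% FCS. Seeded 10⁴ cells/well, 24 h preincubation, then compounds 0.195–200 µM (DMSO ≤1% final) for 72 h continuous. MTT added, 4 h, formazan dissolved in 5% formic acid-acidified DMSO, absorbance read; IC50 = concentration giving 50% survival decrease.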

LAMA-84 = assay: Cytotoxicity against human LAMA-84 cells after 72 hrs by MTT assay; assay type: functional, cell-based; details: LAMA-84, 72 h; outline: as §3
K562 = assay: Cytotoxicity against human K562 cells after 72 hrs by MTT assay; assay type: functional, cell-based; details: K562, 72 h; outline: as §3
DOHH-2 [25] = assay: Cytotoxicity against human DOHH2 cells after 72 hrs by MTT assay; assay type: functional, cell-based; details: DOHH-2, 72 h; outline: as §3
HD-MY-Z = assay: Cytotoxicity against human HD-MY-Z cells after 72 hrs by MTT assay; assay type: functional, cell-based; outline: as §3
EJ = assay: Cytotoxicity against human EJ cells after 72 hrs by MTT assay; assay type: functional, cell-based; outline: as §3
[26] = Cytotoxicity against human 293T after 72 hrs by MTT assay; assay type: cell-based; details: HEK-293T; outline: as §3
DOHH-2 [27] = assay: Induction of apoptosis in human DOHH2 cells assessed as increase in histone-associated oligonucleotide level after 24 hrs by ELISA; assay type: functional, cell-based
Outline: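 DOHH-2 cells exposed 24 h to equitoxic compound concentrations versus untreated control; cytosolic fractions of 1 × 10⁴ cells used in sandwich ELISA (anti-histone capture, peroxidase-conjugated anti-DNA detection) for histone-associated DNA fragments, read at 405 nm; means ± SD of three independent experiments.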

COP(=O)(CNC1(C(=O)O)CCCC1)OC
Activity (Mus musculus [1]): 7
Activity (Mus musculus [2]): 6
Activity (Mus musculus [3]): 8
Activity (Mus musculus [4]): 6
Activity (Mus musculus [5]): 1
Activity (Mus musculus [6]): 0
Activity (Mus musculus [7]): 3
Activity (Mus musculus [8]): 0
Activity (Mus musculus [9]): 9
Activity (Mus musculus [10]): 13
Activity (Mus musculus [11]): 10
Activity (Mus musculus [12]): 8
Activity (Mus musculus [13]): 0
Activity (Mus musculus [14]): 1
Activity (Mus musculus [15]): 0
Activity (Mus musculus [16]): 2
Activity (Mus musculus [17]): 4.85%
Activity (Mus musculus [18]): 5.77%
Activity (Mus musculus [19]): 7%
Activity (Mus musculus [20]): 6.4%
Activity (Mus musculus [21]): 10.39%
Activity (Mus musculus [22]): 10.66%
Activity (Mus musculus [23]): 10.97%
Activity (Mus musculus [24]): 8.33%
IC50 (HL-60): 157 µM
IC50 (LAMA-84): 162 µM
IC50 (K562): > 200 µM
IC50 (DOHH-2 [25]): 145 µM
IC50 (HD-MY-Z): > 200 µM
IC50 (EJ): > 200 µM
IC50 [26]: > 200 µM

COP(=O)(CNC1(C(=O)O)CCCCC1)OC
Activity (Mus musculus [1]): 4
Activity (Mus musculus [2]): 6
Activity (Mus musculus [3]): 7
Activity (Mus musculus [4]): 14
Activity (Mus musculus [5]): 0
Activity (Mus musculus [6]): 1
Activity (Mus musculus [7]): 1
Activity (Mus musculus [8]): 0
Activity (Mus musculus [9]): 11
Activity (Mus musculus [10]): 9
Activity (Mus musculus [11]): 20
Activity (Mus musculus [12]): 12
Activity (Mus musculus [13]): 0
Activity (Mus musculus [14]): 0
Activity (Mus musculus [15]): 0
Activity (Mus musculus [16]): 0
Activity (Mus musculus [17]): 5.33%
Activity (Mus musculus [18]): 5.33%
Activity (Mus musculus [19]): 8.34%
Activity (Mus musculus [20]): 7.42%
Activity (Mus musculus [21]): 7.27%
Activity (Mus musculus [22]): 6.71%
Activity (Mus musculus [23]): 7.15%
Activity (Mus musculus [24]): 9.23%
IC50 (HL-60): 136 µM
IC50 (LAMA-84): 98.6 µM
IC50 (K562): 128 µM
IC50 (DOHH-2 [25]): 84.2 µM
IC50 (HD-MY-Z): 164 µM
IC50 (EJ): 116 µM
IC50 [26]: > 200 µM

COP(=O)(CNC1(C(=O)O)CCCCCCC1)OC
Activity (Mus musculus [1]): 2
Activity (Mus musculus [2]): 0
Activity (Mus musculus [3]): 4
Activity (Mus musculus [4]): 3
Activity (Mus musculus [5]): 1
Activity (Mus musculus [6]): 1
Activity (Mus musculus [7]): 3
Activity (Mus musculus [8]): 0
Activity (Mus musculus [9]): 10
Activity (Mus musculus [10]): 14
Activity (Mus musculus [11]): 11
Activity (Mus musculus [12]): 12
Activity (Mus musculus [13]): 0
Activity (Mus musculus [14]): 0
Activity (Mus musculus [15]): 1
Activity (Mus musculus [16]): 0
Activity (Mus musculus [17]): 3.71%
Activity (Mus musculus [18]): 4.67%
Activity (Mus musculus [19]): 5.43%
Activity (Mus musculus [20]): 5%
Activity (Mus musculus [21]): 11.35%
Activity (Mus musculus [22]): 13.95%
Activity (Mus musculus [23]): 13.06%
Activity (Mus musculus [24]): 9.67%
IC50 (HL-60): 73.5 µM
IC50 (LAMA-84): 71.4 µM
IC50 (K562): 79.1 µM
IC50 (DOHH-2 [25]): 37.4 µM
IC50 (HD-MY-Z): 127 µM
IC50 (EJ): 115 µM
IC50 [26]: 176 µM
Activity (DOHH-2 [27]): Active
